# Reference: ChEMBL document CHEMBL1123921, “Quinolonecarboxylic acids. 2. Synthesis and antibacterial evaluation of 7-oxo-2,3-dihydro-7H-pyrido[1,2,3-de][1,4]benzothiazine-6-carboxylic acids” (J Med Chem, 1987)
# Columns and labels:
# Type in all cases: functional
# Enterobacter cloacae = assay: In vitro antibacterial activity against clinical isolates of Enterobacter cloacae 041 (gram negative) by agar dilution assay.
# Summary of the method: (§1)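 Agar dilution on Isosensitest agar; compound incorporated by twofold serial dilution. Overnight broth cultures delivered by multipoint inoculator at 10⁵ CFU per point. Plates read after 18 h at 37 °C. MIC taken as the lowest concentration giving complete growth inhibition.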
# Escherichia coli = assay: In vitro antibacterial activity against clinical isolates of Escherichia coli 15 (gram negative) by agar dilution assay.; summary of the method: as §1
# Staphylococcus aureus = assay: In vitro antibacterial activity against clinical isolates of Staphylococcus aureus 18773 (gram-positive) by agar dilution assay.; summary of the method: as §1
# Morganella morganii = assay: In vitro antibacterial activity against clinical isolates of Proteus morganii 27 (gram negative) by agar dilution assay.; summary of the method: as §1
# Pseudomonas aeruginosa = assay: In vitro antibacterial activity against clinical isolates of Pseudomonas aeruginosa 2437 (gram negative) by agar dilution assay.; summary of the method: as §1
# Klebsiella pneumoniae = assay: In vitro antibacterial activity against clinical isolates of Klebsiella pneumoniae-4 (gram negative) by agar dilution assay.; summary of the method: as §1
SMILES,MIC (Enterobacter cloacae),MIC (Escherichia coli),MIC (Staphylococcus aureus),MIC (Morganella morganii),MIC (Pseudomonas aeruginosa),MIC (Klebsiella pneumoniae)
O=C(O)c1cn2c3c(c(Cl)c(Cl)cc3c1=O)SCC2,> 50 µg/mL,> 50 µg/mL,0.78 µg/mL,1.56 µg/mL,> 50 µg/mL,12.5 µg/mL
O=C(O)c1cn2c3c(c(N4CCSCC4)c(F)cc3c1=O)SCC2,1.56 µg/mL,3.12 µg/mL,0.78 µg/mL,6.25 µg/mL,> 50 µg/mL,1.56 µg/mL
O=C(O)c1cn2c3c(c(N4CCCC4)c(F)cc3c1=O)SCC2,1.56 µg/mL,1.56 µg/mL,< 0.39 µg/mL,3.12 µg/mL,3.12 µg/mL,1.56 µg/mL
O=C(O)c1cn2c3c(c(N4CCN(CC(F)(F)F)CC4)c(F)cc3c1=O)SCC2,> 50 µg/mL,> 50 µg/mL,0.39 µg/mL,> 50 µg/mL,> 50 µg/mL,> 50 µg/mL
O=C(O)c1cn2c3c(cc(N4CCCC4)c(Cl)c3c1=O)SCC2,,> 100 µg/mL,100 µg/mL,> 100 µg/mL,> 100 µg/mL,> 100 µg/mL
CCn1cc(C(=O)O)c(=O)c2cnc(N3CCNCC3)nc21 [PIPEMIDIC ACID],0.78 µg/mL,0.39 µg/mL,3.12 µg/mL,3.12 µg/mL,> 25 µg/mL,0.78 µg/mL
CC1COc2c(N3CCN(C)CC3)c(F)cc3c(=O)c(C(=O)O)cn1c23 (centres undefined) [OFLOXACIN],0.19 µg/mL,0.19 µg/mL,0.19 µg/mL,0.78 µg/mL,1.56 µg/mL,0.39 µg/mL
O=C(O)c1cn2c3c(cc(F)c(N4CCNCC4)c3c1=O)SCC2,> 100 µg/mL,> 100 µg/mL,> 100 µg/mL,> 100 µg/mL,> 100 µg/mL,> 100 µg/mL
O=C(O)c1cn2c3c(c(Cl)c(F)cc3c1=O)SCC2,0.39 µg/mL,0.39 µg/mL,0.39 µg/mL,6.25 µg/mL,> 25 µg/mL,0.78 µg/mL
O=C(O)c1cn2c3c(c(Cl)c(N4CCNCC4)cc3c1=O)SCC2,> 50 µg/mL,> 50 µg/mL,> 50 µg/mL,> 50 µg/mL,> 50 µg/mL,> 50 µg/mL
O=C(O)c1cn2c3c(c(N4CCNCC4)c(F)cc3c1=O)SCC2,< 0.39 µg/mL,0.39 µg/mL,0.78 µg/mL,1.56 µg/mL,12.5 µg/mL,< 0.39 µg/mL
CCn1cc(C(=O)O)c(=O)c2cc(F)c(N3CCNCC3)cc21 [NORFLOXACIN],0.39 µg/mL,0.19 µg/mL,0.19 µg/mL,0.78 µg/mL,1.56 µg/mL,0.19 µg/mL
O=C(O)c1cn2c3c(c(Cl)c(N4CCOCC4)cc3c1=O)SCC2,> 50 µg/mL,6.25 µg/mL,> 50 µg/mL,> 50 µg/mL,6.25 µg/mL,> 50 µg/mL
O=C(O)c1cn2c3c(cc(F)cc3c1=O)S(=O)(=O)CC2,,100 µg/mL,> 50 µg/mL,,> 50 µg/mL,
CN1CCN(c2cc3c(=O)c(C(=O)O)cn4c3c(c2Cl)SCC4)CC1,> 50 µg/mL,> 50 µg/mL,> 50 µg/mL,> 50 µg/mL,6.25 µg/mL,> 50 µg/mL
O=C(O)c1cn2c3c(c(N4CCN(C(=O)C(F)(F)F)CC4)c(F)cc3c1=O)SCC2,< 0.39 µg/mL,< 0.39 µg/mL,1.56 µg/mL,1.56 µg/mL,12.5 µg/mL,< 0.39 µg/mL
O=C(O)c1cn2c3c(c(Cl)c(F)cc3c1=O)[S+]([O-])CC2 (centres undefined),> 100 µg/mL,> 100 µg/mL,> 100 µg/mL,> 100 µg/mL,> 100 µg/mL,> 100 µg/mL
O=C(O)c1cn2c3c(cc(Cl)cc3c1=O)SCC2,12.5 µg/mL,3.12 µg/mL,25 µg/mL,6.25 µg/mL,> 100 µg/mL,6.25 µg/mL
